RGS4 pot = RGS4 potentiation or activation; hit rate 0.92% among 310,000; B-score at 10 µM; HEK293 M3R/inducible RGS4, carbachol calcium flux Fluo4; hits give low values;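 active means B-score of the integrated calcium signal more than 4 SD below the library mean, with starting fluorescence not abnormally high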;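 further: negative B-score means reduced calcium response which marks RGS4 activation or potentiation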
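System: HEK293 FlpIn-TREx cells, stable M3R, doxycycline-inducible RGS4. Timing: overnight RGS4 induction, 30 min dye load 37 °C, 20 min compound RT. Also added: carbachol, ECmax concentration. Measured by: Fluo4 fluorescence kinetic imaging of calcium. Evaluation: integrated calcium ratio converted to B score.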
MrgX1 agonist = human MrgX1 receptor agonism, primary screen | Q96LB2 | MrgX1-HEK293 cells, Fluo-4 calcium fluorescence, agonist mode; hits give high values | B-score at 10 µM | hit rate 0.44% among 310,000 | AID 588627;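 active means calcium response B-score plate-corrected fluorescence ratio at least 3 library SD, with starting fluorescence B-score inside 5 SD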
Target sequence (Q96LB2 whole entry, looked up): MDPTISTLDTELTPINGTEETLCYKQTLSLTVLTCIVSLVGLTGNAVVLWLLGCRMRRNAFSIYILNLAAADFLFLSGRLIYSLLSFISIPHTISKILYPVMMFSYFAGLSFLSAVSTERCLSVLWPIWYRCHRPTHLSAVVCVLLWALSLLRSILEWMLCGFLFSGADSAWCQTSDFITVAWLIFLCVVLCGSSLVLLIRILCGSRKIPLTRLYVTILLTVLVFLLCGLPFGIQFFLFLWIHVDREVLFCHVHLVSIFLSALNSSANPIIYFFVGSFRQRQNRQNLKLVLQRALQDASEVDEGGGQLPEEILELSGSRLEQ
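Material: MrgX1-expressing HEK293 cells; input: 15,000 cells per well; doses: test compound given as first of three sequential additions; schedule: overnight plating before 1 h dye loading; technique: Fluo-4 NW calcium-flux fluorescence, kinetic read; evaluation: baseline-normalised fluorescence change ratio, B-scored; control set: plate-wise positive and negative controls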
MrgX1 antagonist = blocks BAM8-22 activation of human MrgX1 receptor; MRGX1-HEK293 calcium flux, Fluo-4, BAM8-22 antagonism; hits give low values; Q96LB2; B-score at 10 µM; AID 588676; hit rate 1.3% among 310,000;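 active means calcium-response B-score plate-corrected more than 3 library SD below zero, starting fluorescence within 5 deviations, no agonist response on first addition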;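 further: peak minus trough fluorescence over baseline after final BAM8-22 challenge near maximal dose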
RGS4 block = inhibitors of human RGS4 | HEK293 M3R/RGS4 inducible, Fluo-4 calcium flux; hits give high values; triggered by carbachol at its EC20 | B-score at 10 µM | hit rate 0.45% among 310,000;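 active means B-score, a plate-corrected calcium signal, over three deviations above library mean, with baseline fluorescence within five deviations of library mean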;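 further: RGS4 expression induced by doxycycline in cells with stable M3 receptor; B-score is computed from the integrated fluorescence ratio over baseline after carbachol; higher B-score means a larger calcium signal and so more RGS4 inhibition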
Target sequence (P49798 whole entry, looked up): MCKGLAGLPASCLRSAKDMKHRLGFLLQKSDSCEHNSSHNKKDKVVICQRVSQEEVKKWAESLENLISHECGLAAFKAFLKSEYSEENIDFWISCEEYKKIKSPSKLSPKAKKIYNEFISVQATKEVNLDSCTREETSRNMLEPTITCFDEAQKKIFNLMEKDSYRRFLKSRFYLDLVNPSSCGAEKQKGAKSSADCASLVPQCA
MrgX1 allo act = allosterically activates human MrgX1 receptor signaling; Q96LB2; hit rate 0.63% among 310,000; B-score at 10 µM; MrgX1-HEK293, Fluo-4 calcium flux, FDSS; hits give high values;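 active means plate-corrected calcium response at least 3 library SD above typical, normal starting fluorescence, not activating the receptor alone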;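 further: compound read alongside a low EC10 to EC30 dose of BAM8-22 agonist; peak minus trough fluorescence over baseline measured at the second addition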
* hit, by the source's call. Compounds with a hit are over-represented: about 3.5% of the library has one in this group of screens.

Results for CC1CCN(CC(=O)Nc2ccccc2Sc2ccccc2)CC1 ?
RGS4 pot: -7.4*; MrgX1 agonist: inactive; MrgX1 antagonist: inactive; RGS4 block: inactive; MrgX1 allo act: inactive

What do the screens show for `Clc1ccc(-c2cc3ccccc3nc2N2CCCC2)cc1`?
RGS4 pot: inactive; MrgX1 agonist: inactive; MrgX1 antagonist: inactive; RGS4 block: inactive; MrgX1 allo act: inactive

Results for O=C(/C=C/c1cccs1)N1CCC2(CC1)Oc1ccc(F)cc1C(=O)C21CC(c2ccc(Cl)cc2)=NO1 (centres undefined) ?
RGS4 pot: inactive; MrgX1 agonist: inactive; MrgX1 antagonist: -4.5*; RGS4 block: inactive; MrgX1 allo act: inactive

What do the screens show for `COc1ccc(C(=O)CSc2nnc(CCc3ccccc3)n2-c2ccccc2)cc1`?
RGS4 pot: inactive; MrgX1 agonist: inactive; MrgX1 antagonist: -6.4*; RGS4 block: inactive; MrgX1 allo act: inactive

Results for O=C(Nc1ccccc1N1CCOCC1)c1cc2ccccc2o1 ?
RGS4 pot: inactive; MrgX1 agonist: inactive; MrgX1 antagonist: inactive; RGS4 block: inactive; MrgX1 allo act: inactive

Results for Nc1nc(N2CCCCC2)nc2ccccc12 ?
RGS4 pot: -7.2*; MrgX1 agonist: inactive; MrgX1 antagonist: inactive; RGS4 block: inactive; MrgX1 allo act: inactive

How did Cc1c(Cl)c([N+](=O)[O-])nn1Cc1ccc(C(=O)Nc2ccc(Cl)cn2)o1 do in these assays?
RGS4 pot: inactive; MrgX1 agonist: inactive; MrgX1 antagonist: -6.9*; RGS4 block: inactive; MrgX1 allo act: inactive

What do the screens show for `Cc1ccc2nccc(C(=O)N3CCCC(N4CCN(c5ccc(F)cc5)CC4)C3)c2c1` (centres undefined)?
RGS4 pot: inactive; MrgX1 agonist: inactive; MrgX1 antagonist: inactive; RGS4 block: inactive; MrgX1 allo act: inactive

How did CCOC(=O)C1=NN(C(=O)c2ccccc2)C(O)(c2ccc(C)cc2)C1 (centres undefined) do in these assays?
RGS4 pot: inactive; MrgX1 agonist: inactive; MrgX1 antagonist: inactive; RGS4 block: inactive; MrgX1 allo act: inactive

How did Cc1ccc(-c2cc(-c3ccccc3Cl)[nH]n2)c(O)c1 do in these assays?
RGS4 pot: inactive; MrgX1 agonist: inactive; MrgX1 antagonist: inactive; RGS4 block: inactive; MrgX1 allo act: inactive

What do the screens show for `CCOc1cc(CNCCSc2nnnn2C)cc(Br)c1OCc1ccccc1F`?
RGS4 pot: inactive; MrgX1 agonist: inactive; MrgX1 antagonist: -4.7*; RGS4 block: inactive; MrgX1 allo act: inactive

What do the screens show for `CC(=O)Nc1cccc(NC(=O)c2cc(-c3cccnc3)nc3ccc(Br)cc23)c1`?
RGS4 pot: inactive; MrgX1 agonist: inactive; MrgX1 antagonist: inactive; RGS4 block: inactive; MrgX1 allo act: inactive

How did CCc1cc(C(=O)N(CC(C)C)c2c(N)n(Cc3ccccc3)c(=O)[nH]c2=O)sc1C do in these assays?
RGS4 pot: inactive; MrgX1 agonist: inactive; MrgX1 antagonist: inactive; RGS4 block: inactive; MrgX1 allo act: inactive

Results for CCOc1cc2c(cc1/C=C/c1noc(C)c1[N+](=O)[O-])OC(C)C2 (centres undefined) ?
RGS4 pot: inactive; MrgX1 agonist: 41*; MrgX1 antagonist: inactive; RGS4 block: inactive; MrgX1 allo act: inactive

Results for Cc1cc(C(C2C(=O)CC(C)(C)CC2=O)C2C(=O)CC(C)(C)CC2=O)cc(C)c1OC(F)F ?
RGS4 pot: inactive; MrgX1 agonist: 63*; MrgX1 antagonist: inactive; RGS4 block: inactive; MrgX1 allo act: inactive

How did Cc1cc([N+](=O)[O-])ccc1NC(=O)C[n+]1ccc(N(C)C)cc1 do in these assays?
RGS4 pot: inactive; MrgX1 agonist: inactive; MrgX1 antagonist: inactive; RGS4 block: inactive; MrgX1 allo act: inactive

Results for Cc1cc(N2CCCCC2)nc(N2CCCCC2)n1 ?
RGS4 pot: inactive; MrgX1 agonist: inactive; MrgX1 antagonist: inactive; RGS4 block: inactive; MrgX1 allo act: inactive

Results for CCCCNC(=O)N1CCN(Cc2ccc(F)cc2)CC1 ?
RGS4 pot: inactive; MrgX1 agonist: inactive; MrgX1 antagonist: inactive; RGS4 block: inactive; MrgX1 allo act: inactive

How did CC(=O)Nc1ccc(C(F)(F)F)cc1Cl do in these assays?
RGS4 pot: inactive; MrgX1 agonist: inactive; MrgX1 antagonist: inactive; RGS4 block: inactive; MrgX1 allo act: inactive

Results for COc1ccccc1C(=O)NCCC(=O)N1CCCC(C)C1 (centres undefined) ?
RGS4 pot: inactive; MrgX1 agonist: inactive; MrgX1 antagonist: inactive; RGS4 block: inactive; MrgX1 allo act: inactive

What do the screens show for `COC(=O)C1(C)NC(c2ccc(O)cc2)C2C(=O)N(c3ccc(C)cc3)C(=O)C21` (centres undefined)?
RGS4 pot: inactive; MrgX1 agonist: inactive; MrgX1 antagonist: inactive; RGS4 block: inactive; MrgX1 allo act: inactive

How did Cc1ccc(OCc2nc(-c3ccc(Cl)cc3)n[nH]2)cc1 do in these assays?
RGS4 pot: inactive; MrgX1 agonist: inactive; MrgX1 antagonist: inactive; RGS4 block: inactive; MrgX1 allo act: inactive

How did O=C1c2ccccc2C(=O)C2OC12 (centres undefined) do in these assays?
RGS4 pot: inactive; MrgX1 agonist: 43*; MrgX1 antagonist: inactive; RGS4 block: 22*; MrgX1 allo act: inactive

Results for Cc1cc(C)n(-c2ccc(C(F)(F)F)cc2[N+](=O)[O-])n1 ?
RGS4 pot: -9.3*; MrgX1 agonist: inactive; MrgX1 antagonist: inactive; RGS4 block: inactive; MrgX1 allo act: inactive

How did COc1cc2cc(C(=O)N3CCOCC3)cc(-c3ccc(C)cc3)c2cc1OC do in these assays?
RGS4 pot: inactive; MrgX1 agonist: inactive; MrgX1 antagonist: inactive; RGS4 block: inactive; MrgX1 allo act: inactive

How did COc1ccccc1N(CC(=O)NCCSCc1cccc(C)c1)S(=O)(=O)c1ccccc1 do in these assays?
RGS4 pot: -8.6*; MrgX1 agonist: inactive; MrgX1 antagonist: inactive; RGS4 block: inactive; MrgX1 allo act: inactive

How did Cc1cc2nc(/C=C/c3nc4cc(C)c(C)cc4[nH]3)[nH]c2cc1C do in these assays?
RGS4 pot: inactive; MrgX1 agonist: inactive; MrgX1 antagonist: inactive; RGS4 block: inactive; MrgX1 allo act: inactive

Results for O=C(Nc1cccc(Br)c1)c1ccc(CN2CCc3ccccc3C2)cc1 ?
RGS4 pot: -8.8*; MrgX1 agonist: inactive; MrgX1 antagonist: -6.1*; RGS4 block: inactive; MrgX1 allo act: inactive

How did COc1ccc2nc(N3C(=O)/C(=C/c4ccccc4)NC3=S)sc2c1 do in these assays?
RGS4 pot: inactive; MrgX1 agonist: inactive; MrgX1 antagonist: inactive; RGS4 block: inactive; MrgX1 allo act: 6.8*

What do the screens show for `Cc1occc1-c1nnc(SCC(=O)N2CCOCC2)n1CCc1ccccc1`?
RGS4 pot: -7.3*; MrgX1 agonist: inactive; MrgX1 antagonist: inactive; RGS4 block: inactive; MrgX1 allo act: inactive

From PubChem
